# Screens as filed in PubChem.
# TAG inh – reduces triacylglycerol accumulation in H9c2 cells | inhibition, % at 12.5 µM | 230,000 tested, 0.66% active | AID 651582 | Nile Red lipid (TAG) fluorescence; cells loaded with 200 µM oleic acid;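 active = pattern-corrected inhibition of lipid staining of at least 50% with the nuclear-stain viability signal not falling by more than 50%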;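 note: 0% = DMSO wells and 100% = triacsin C control wells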
# Calb FLC – C. albicans growth modulation with fluconazole; 300,000 tested, 0.57% active; C. albicans CaCi-2 + fluconazole, Alamar Blue growth, 48 h; growth inhibition, % (no concentration beside the values);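 active = growth inhibition above about 58% in most replicates, limit read from the data, passing the limit was not always enough; inconclusive = exactly half the replicates above a set limit; inactive = most replicates below a set limit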;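 note: all wells also contain fluconazole at 8 µg/ml as a sub-toxic cotreatment; 0% = median of DMSO wells and 100% = median of geldanamycin control wells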
# GalR3 antagonist – blocks the human galanin receptor 3; O60755; HEK293 GalR3-CNG cAMP membrane potential fluorescence; galR3 body fused to GalR1 C-terminus; inhibition, % at 3 µM; 360,000 tested, 0.44% active;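 active = inhibition above the screen-wide average plus 3 SD, cut at about 13% in these data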;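 note: forskolin and galanin both at EC90 stimulate the cells; cAMP rise reported by CNG channel membrane potential dye signal; 0% = forskolin plus galanin with DMSO and 100% = forskolin alone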
# Target sequence (O60755 1-299 limits assumed): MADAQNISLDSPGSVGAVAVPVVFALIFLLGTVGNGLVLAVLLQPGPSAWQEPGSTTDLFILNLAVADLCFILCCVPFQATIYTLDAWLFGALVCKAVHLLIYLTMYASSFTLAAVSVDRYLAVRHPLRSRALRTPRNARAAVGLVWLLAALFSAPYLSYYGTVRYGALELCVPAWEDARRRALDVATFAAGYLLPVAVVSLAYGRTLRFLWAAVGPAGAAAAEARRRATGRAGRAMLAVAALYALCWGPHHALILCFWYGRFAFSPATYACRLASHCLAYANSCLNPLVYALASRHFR
# Efflux pump mplx – inhibitors of Candida antifungal efflux pumps expressed in yeast; S. cerevisiae Candida pump triplex, Nile Red efflux; inhibition, % at 10 µM; 330,000 tested, 0.44% active;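 active = plate passing quality check with inhibition over a set limit, or well fluorescence over plate mean plus 4 SD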;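 note: Nile Red retained in pooled yeast measured as flow cytometry median fluorescence; 0% = buffer negative control and 100% = Enniatin B positive control; higher means more Nile Red kept so more efflux inhibition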
# MC4R antag cAMP – blocks human MC4R cAMP signaling; P32245; MC4R-expressing cells, MTII-stimulated cAMP, LANCE TR-FRET; inhibition, % at 6.5 µM; 360,000 tested, 0.48% active; AID 540295;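 active = inhibition above its plate's cutoff, the mean of tested wells on that plate plus 3 SD, cut at about 29% in these data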;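 note: 0% = Melanotan II alone and 100% = Melanotan II plus saturating MCL0020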
# Target sequence (P32245 whole entry, looked up): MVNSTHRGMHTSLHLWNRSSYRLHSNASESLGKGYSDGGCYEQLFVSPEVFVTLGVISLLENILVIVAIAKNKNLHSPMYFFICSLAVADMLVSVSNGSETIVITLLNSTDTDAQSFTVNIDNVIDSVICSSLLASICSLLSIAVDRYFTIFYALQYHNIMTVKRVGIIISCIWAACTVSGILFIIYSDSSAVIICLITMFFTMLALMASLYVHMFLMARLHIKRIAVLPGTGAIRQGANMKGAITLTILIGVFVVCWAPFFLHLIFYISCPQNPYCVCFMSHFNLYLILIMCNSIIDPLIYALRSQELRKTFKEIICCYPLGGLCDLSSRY
#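 Assay system: human MC4R-expressing U2OS cells; reagent: Melanotan II stimulation of cells; dosing: 6.5 µM single dose; timing: compound 30 min, challenge 1 h, detection 1 h; signal: TR-FRET cAMP assay; replicates: one well per compound, no replicates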
# MC4R barr agon – activates human MC4R beta-arrestin recruitment; P32245; activation, % at 8.9 µM; 360,000 tested, 0.98% active; AID 540308; U2OS MC4R beta-arrestin complementation, luminescence; percent of melanotan II response, DMSO zero;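 active = activation above a per-plate cutoff, the mean activation of sample wells on that plate plus 3 SD, cut at about 8% in these data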
# Cmpd fluor yeast – counter-screen for efflux pump inhibitors: compound fluorescence. shares compounds with Efflux pump mplx. S. cerevisiae AD/pABC3, flow cytometry. fluorescence ratio to DMSO, % at 10 µM. 1,700 tested, 4% active. AID 588517;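 active = fluorescence ratio to DMSO above its plate's cutoff, the plate mean ratio plus 5 SD, cut at about 210% in these data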;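 note: unstained yeast with no Nile Red so the signal is compound autofluorescence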
# CaMdr1 efflux inh – Candida Mdr1 efflux pump inhibition; shares compounds with Efflux pump mplx; S. cerevisiae AD/CaMDR1, Nile Red efflux, flow cytometry; inhibition, % at 10 µM; 1,700 tested, 1% active; in the data active = inhibition above about 26%;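 note: 0% = DMSO vehicle and 100% = reference inhibitor; higher means more Nile Red retained so more efflux inhibition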
# CaCdr2 efflux inh – Candida Cdr2 efflux pump inhibition. AID 588520. Nile Red retention ratio vs DMSO, % at 10 µM. 1,700 tested, 4% active. S. cerevisiae AD/CaCDR2, Nile Red retention, flow cytometry. shares compounds with Efflux pump mplx; in the data active = Nile Red retention ratio vs DMSO above about 190%;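 note: higher ratio means more blocking of Cdr2 efflux of the dye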
# CaCdr1 efflux inh – blocks the Candida albicans Cdr1 efflux pump in yeast; shares compounds with Efflux pump mplx; S. cerevisiae AD/CaCDR1, Nile Red efflux, flow cytometry; inhibition, % at 10 µM; 1,700 tested, 1% active;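 active = inhibition above the screen-wide mean plus twice its standard deviation, cut at about 32% in these data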
# * = called active by the depositor; ? = inconclusive; / = not tested or not shown. Most compounds without a hit are left out; they make up all but 2.9% or so of the library.
SMILES,TAG inh,Calb FLC,GalR3 antagonist,Efflux pump mplx,MC4R antag cAMP,MC4R barr agon,Cmpd fluor yeast,CaMdr1 efflux inh,CaCdr2 efflux inh,CaCdr1 efflux inh
O=C1CCSc2c1ccc1ccccc21,-3.2,/,1.9,/,3.0,-2.9,/,/,/,/
O=C(COc1ccccc1Br)NCCC1=CCCCC1,3.0,/,-7.0,0.0,-4.7,3.5,/,/,/,/
Cc1cccc(C)c1NC(=O)C1(C)CSCC(=O)N1Cc1cccc(C(F)(F)F)c1 (configuration not stated),/,/,-7.0,/,/,/,/,/,/,/
Cc1cc(C)n2c(Br)c(CSc3nc4ccccc4s3)nc2n1,/,-5.8,-9.0,8.0*,-7.9,-0.3,116.8,0.1,116.5,0.1
O=C(COC(=O)c1ccc(S(=O)(=O)N2CCCCC2)cc1)NCc1ccco1,4.0,11.0,-5.1,1.6*,-4.4,-0.2,103.1,-0.1,102.9,0.0
CC1(c2nnnn2-c2ccc3c(c2)OCCO3)CCC(=O)N1Cc1ccc(F)cc1 (configuration not stated),/,/,-2.1,/,/,/,/,/,/,/
O=C(Nc1ccc2cn[nH]c2c1)c1c(Cl)cccc1Cl,/,5.4,-0.3,0.1,2.0,0.5,/,/,/,/
O=C(Nc1ccccc1Cl)c1ccccc1Oc1ccc(C(F)(F)F)cc1[N+](=O)[O-],10.0,19.3,5.9,0.4*,4.5,5.8,106.7,-0.1,101.5,0.0
COc1cc(OC)c2c(-c3ccccc3)cc(=O)oc2c1C(CCN1CCCC1)c1ccc2c(c1)OCO2 (configuration not stated),40.1,-17.9,-5.6,-0.1,1.8,-0.4,/,/,/,/
O=C(CSc1nnnn1C1CC1)N1CCN(c2cccc(Cl)c2)CC1,11.1,/,-3.4,-0.2,2.4,-2.3,/,/,/,/
CCOC(=O)C1(C)CCN1C(=O)c1ccccc1 (configuration not stated),-5.2,/,-3.3,/,5.9,-1.4,/,/,/,/
O=S(=O)(NCCc1c[nH]c2ccccc12)c1ccc(F)cc1,3.0,/,-6.6,/,23.2,1.6,/,/,/,/
Cc1cccc(NC(=O)/C(C#N)=C/c2cn(CC(=O)NCc3ccco3)c3ccccc23)c1C,/,-13.2,-4.0,11.1*,14.2,8.0,105.8,0.1,116.0,0.1
COc1ccc(S(=O)(=O)c2ccc(OC)cc2)cc1,-16.1,1.2,-1.7,0.0,4.2,-0.9,/,/,/,/
COc1ccc(NC(=O)CCN(c2ccc(OC)cc2)S(=O)(=O)c2ccc(C)c(C)c2)cc1,-7.3,/,-4.3,/,17.4,-0.2,/,/,/,/
Cc1[nH]c2ccc(C(=O)NCCN3CCOCC3)cc2c1C,/,-3.5,-7.7,1.4*,4.0,-2.3,112.2,0.0,125.0,0.0
COC(=O)c1cc2c(c3c4ccccc4n(S(=O)(=O)c4ccccc4)c13)C(=O)N(Cc1ccc(C(F)(F)F)cc1)C2,/,/,-5.2,/,/,/,/,/,/,/
COc1ccc(CCn2c(=N)c(C(=O)NCc3ccco3)cc3c(=O)n4ccccc4nc32)cc1,/,-7.3,-8.2,1.3*,5.2,-4.5,104.5,0.3,100.1,0.1
CC(C)(C)c1ccc(CC(=O)N2CCC2(C)C(=O)Nc2cccc3c2CCCC3)cc1 (configuration not stated),-19.8,/,-2.5,/,2.1,-0.1,/,/,/,/
CCOCCCn1c(=N)c(S(=O)(=O)c2ccc(C)cc2)cc2c(=O)n3cc(C)ccc3nc21,/,-3.9,-9.3,1.2*,4.0,-2.1,104.6,0.0,122.6,0.2
COc1ccc(-n2c(SCC(=O)Nc3ncc(Cl)cc3Cl)nc3ccccc32)cc1,/,-15.9,/,0.8*,/,/,97.6,-0.1,107.2,-0.1
Cc1c(NC(C)c2ccccc2O)c(=O)n(-c2ccccc2)n1C (configuration not stated),/,-1.8,-6.8,8.2*,-0.1,-2.4,105.7,0.1,89.0,-0.1
O=C(O)C1Sc2[nH]c(=O)sc2C2c3cc(Br)ccc3OC(=O)C12 (configuration not stated),-7.5,8.0,0.9,1.5*,17.2,-1.9,89.9,0.0,102.2,0.1
CCOC(=O)N1CCN(C(=O)CCS(=O)(=O)c2ccc3c(c2)CC(C)N3C(=O)CC)CC1 (configuration not stated),/,5.4,-11.1,-0.1,15.5,-0.4,/,/,/,/
Cc1cccc(NC(=O)c2nc[nH]c2C(=O)N[C@H](C)c2ccccc2)c1,-44.4,/,-3.2,0.9*,10.5,-1.9,105.7,0.1,103.8,0.0
SMILES,TAG inh,Calb FLC,GalR3 antagonist,Efflux pump mplx,MC4R antag cAMP,MC4R barr agon,Cmpd fluor yeast,CaMdr1 efflux inh,CaCdr2 efflux inh,CaCdr1 efflux inh
O=C1C(Cl)=C(Nc2ccc3cn[nH]c3c2)C(=O)c2ccccc21,/,3.5,-8.1,0.7*,-14.0,-3.9,97.0,-0.2,135.3,-0.4
COCCNc1nc(Oc2cccc(NC(C)=O)c2)c2sccc2n1,7.4,/,-2.9,/,8.2,1.2,/,/,/,/
COCCCN1C(=O)C(CC(=O)NC2CCCCC2)CC(C(=O)N2CCCCCC2)=C1C (configuration not stated),/,/,-8.3,/,/,/,/,/,/,/
S=c1[nH]c2ncccc2o1,/,0.6,3.6,-0.2,2.6,-1.8,/,/,/,/
Nc1[nH]c(C(=O)c2ccccc2)c(-c2cccc3ccccc23)c1C(=O)c1ccc(Br)cc1,/,/,-6.7,/,/,/,/,/,/,/
O=C(CCN1CCCCCC1)Nc1ccc2c(c1)OCCO2,-25.5,-29.9,-1.2,0.6*,-0.1,-2.1,101.4,0.0,103.9,-0.1
O=C(Nc1ccc(S(=O)(=O)NC2=NCCCCC2)cc1)c1cccc(OC(F)F)c1,-6.6,/,-5.4,/,6.9,-1.0,/,/,/,/
CC(=O)Nc1cccc(NC(=O)c2cc(-c3cccnc3)nc3ccc(Cl)cc23)c1,5.1,20.1,-2.9,1.4*,7.8,-1.0,91.0,-0.2,112.4,-0.2
Cc1ccc(NC(=O)NC(=O)c2cnccc2C(F)(F)F)c(C)c1,3.3,1.0,-4.7,0.1,4.3,2.0,/,/,/,/
CCOC(=O)c1c(O)c2cccc3c2n(c1=O)CC3,-6.6,2.5,-2.7,0.0,9.9,1.2,100.0,-0.1,94.0,0.0
C[C@H](CO)N1C[C@H](C)[C@@H](CN(C)C(=O)Nc2ccc(N3CCN(C)CC3)cc2)OCc2cn(nn2)CCCC1=O,/,/,-6.5,/,/,/,/,/,/,/
O=C(c1sc2ccccc2c1Cl)N1CCN(c2ccccc2F)CC1,-9.0,15.0,-3.2,20.8*,-1.4,-0.7,98.6,-0.1,112.0,0.1
O=C(OCn1ncc(Br)c(Br)c1=O)c1ccccc1Cl,128.0,4.7,/,-0.1,6.3,-1.8,/,/,/,/
